pIC50: −log10 of the molar value.
What was measured:
[1] = biological target: T-cell surface glycoprotein CD4 (Homo sapiens, UniProt P01730); assay: Binding affinity to signal peptide of human CD4-YFP expressed in CHO-K1 cells assessed down-modulation of CD4 surface expression incubated for 24 hrs by flow cytometry; type: cell-based
Procedure, shortened: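 CHO cells stably expressing human CD4 C-terminally fused to YFP were exposed 24 h at 37 °C to 1:5 serial dilutions, washed, fixed in 1% formaldehyde and analysed by flow cytometry (488 nm laser). YFP MFI, minus non-transfected background, was expressed as % of untreated controls. IC50 is the concentration giving 50% down-modulation. Mean ± SD, n = 3.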

[2] = tested on: Human immunodeficiency virus 1; assay: Antiviral activity against HIV-1 NL4-3 infected in human MT-4 cells assessed as inhibition of viral replication by measuring inhibition of cell viability preincubated with cells for 15 mins followed by viral infection and measured after 4 days by MTS/PES assay; type: functional, organism-based; details: Human immunodeficiency virus 1, NL4-3, MT4
Procedure, shortened: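 HIV-1 NL4.3 (30 pg/well) was then added at 37 °C. After 4 days, viability was read by MTS/PES (absorbance 490 and 700 nm) and the IC50 for viral replication was calculated. Mean ± SD, n = 2 or 3.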

MT4 = assay: Cytotoxicity against human MT-4 cells assessed as inhibition of cell viability incubated for 48 hrs by MTS/PES assay; type: cell-based; details: mt4, 48 h
Procedure, shortened: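 Cytotoxicity: 10^4 MT-4 cells/well in DMEM with 10% FBS and 10 mM HEPES were exposed to compounds 48 h at 37 °C. CC50 was derived from the drop in viability measured by MTS/PES.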

[3] = Kinetic solubility of the compound in aqueous PBS buffer at H 7.4/2.5% DMSO incubated for 1 hr by nephelometry; type: physicochemical; details: aqueous PBS buffer with 2.5% DMSO, pH 7.4, read-out: Kinetic_solubility
Procedure, shortened: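 Compound from a 20 mM DMSO stock was diluted into PBS pH 7.4 at a constant 2.5% DMSO, then two-fold serially diluted in quadruplicate, with extra intermediate concentrations. Plates were shaken 2 min, held 1 h at 37 °C and shaken 3 min before nephelometry. Blank-subtracted scattering onset defined kinetic solubility.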

[4] = Thermodynamic solubility of the compound in aqueous PBS buffer at pH 7.4 incubated for 72 hrs by shake flask method based UV-Vis absorption spectroscopy; type: physicochemical; details: read-out: Therm_solubility
Procedure, shortened: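 Shake-flask method: 3–5 mg compound in 5 mL PBS pH 7.4 was agitated 72 h, with excess solid checked at 24 and 48 h. The solution was then filtered and the filtrate quantified by UV-Vis standard addition with Beer–Lambert. ε came from five-concentration methanol calibrations at λmax, fitted by linear least squares.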

[5] = tested on: CD4 (surface expression down-modulation); assay: Therapeutic index, ratio of CC50 for human MT-4 cells to IC50 for human CD4-YFP expressed in CHO-K1 cells assessed down-modulation of CD4 surface expression incubated for 24 hrs by flow cytometry; type: toxicity, cell-based; details: read-out: Ratio CC50/IC50

| SMILES | pIC50 [1] | solubility kinetic at 1 h [3] [µM] | solubility thermodynamic at 72 h [4] [µM] | pIC50 [2] | CC50 (MT4) [µM] | selectivity ratio at 24 h [5] |
| --- | --- | --- | --- | --- | --- | --- |
| C=C1CN(S(=O)(=O)c2ccc(C)cc2)CCc2cc(CC)cc(n2)CCN(S(=O)(=O)c2ccc(C)cc2)C1 | 6.07 |  |  | 5.47 | > 100 |  |
| C=C1CN(S(=O)(=O)c2ccc(C)cc2)CCc2cc(OCC3CCCCC3)cc(n2)CCN(S(=O)(=O)c2ccc(C)cc2)C1.Cl | 6.89 | 65 |  | 6.03 | > 100 |  |
| C=C1CN(S(=O)(=O)c2ccc(C)cc2)CCc2cc(C)cc(n2)CCN(S(=O)(=O)c2ccc(C)cc2)C1 | 5.78 |  |  | < 4.30 | > 100 |  |
| C=C1CN(S(=O)(=O)c2ccc(C)cc2)CCCN(Cc2ccccc2)CCCN(S(=O)(=O)c2ccc(C)cc2)C1.Cl [CYCLOTRIAZADISULFONAMIDE HYDROCHLORIDE] | 6.48 | 43 | 11 | 5.77 | > 100 |  |
| C=C1CN(S(=O)(=O)c2ccc(C)cc2)CCc2cc(OC)cc(n2)CCN(S(=O)(=O)c2ccc(C)cc2)C1.Cl | 5.73 | 64 | 28 | 4.90 | > 100 |  |
| C=C1CN(S(=O)(=O)c2ccc(C)cc2)CCc2cc(CCCC)cc(n2)CCN(S(=O)(=O)c2ccc(C)cc2)C1 | 6.27 |  |  | 5.62 | 65.8 | > 100 |
| C=C1CN(S(=O)(=O)c2ccc(C)cc2)CCc2cc(CC(C)C)cc(n2)CCN(S(=O)(=O)c2ccc(C)cc2)C1.Cl | 6.18 |  | 29 | 5.64 | 87.9 | > 100 |
| Br.C=C1CN(S(=O)(=O)c2ccc(C)cc2)CCc2cc(O)cc(n2)CCN(S(=O)(=O)c2ccc(C)cc2)C1 | 5.03 |  | 27 | < 4.30 | > 100 |  |

Second part, led by results:

| pIC50 [1] | solubility kinetic at 1 h [3] [µM] | solubility thermodynamic at 72 h [4] [µM] | SMILES | pIC50 [2] | CC50 (MT4) [µM] | selectivity ratio at 24 h [5] |
| --- | --- | --- | --- | --- | --- | --- |
| 5.82 | 54 |  | C=C1CN(S(=O)(=O)c2ccc(C)cc2)CCc2cc(OCC)cc(n2)CCN(S(=O)(=O)c2ccc(C)cc2)C1.Cl | 4.98 | > 100 |  |
| 6.08 |  | 18 | C=C1CN(S(=O)(=O)c2ccc(C)cc2)CCc2cc(CCC)cc(n2)CCN(S(=O)(=O)c2ccc(C)cc2)C1.Cl | 5.55 | > 100 |  |
| 6.13 | 61 |  | C=C1CN(S(=O)(=O)c2ccc(C)cc2)CCc2cc(-c3ccccc3)cc(n2)CCN(S(=O)(=O)c2ccc(C)cc2)C1.Cl | 5.61 | > 100 |  |
| 6.66 |  |  | C=C1CN(S(=O)(=O)c2ccc(N(C)C)cc2)CCc2cc(CC)cc(n2)CCN(S(=O)(=O)c2ccc(N(C)C)cc2)C1 | 5.96 | > 100 |  |
| 5.55 |  |  | C=C1CN(S(=O)(=O)c2ccc(C)cc2)CCc2cccc(n2)CCN(S(=O)(=O)c2ccc(C)cc2)C1 | < 4.30 | > 100 |  |
| 6.02 |  | 20 | C=C1CN(S(=O)(=O)c2ccc(C)cc2)CCc2cc(C(C)(C)C)cc(n2)CCN(S(=O)(=O)c2ccc(C)cc2)C1.Cl | 5.57 | > 100 |  |
| 6.38 |  |  | C=C1CN(S(=O)(=O)c2ccc(C)cc2)CCc2cc(OCc3ccccc3)cc(n2)CCN(S(=O)(=O)c2ccc(C)cc2)C1 | 5.66 | > 100 |  |

From ChEMBL document CHEMBL4673284, “Syntheses and anti-HIV and human cluster of differentiation 4 (CD4) down-modulating potencies of pyridine-fused cyclotriazadisulfonamide (CADA) compounds” (Bioorg Med Chem, 2020)
